The source made the active and inactive calls. The rule behind the calls is not given here.
Tests used:
[1] = biological target: T1, Proteasome component C5 (Homo sapiens) (UniProt P20618); experiment: Inhibition of human 20S constitutive proteasome beta-1 at 50 uM using Z-LLE-betaNA as substrate incubated for 15 mins measured for 45 mins by fluorescence assay relative to control
T1 sequence (whole entry): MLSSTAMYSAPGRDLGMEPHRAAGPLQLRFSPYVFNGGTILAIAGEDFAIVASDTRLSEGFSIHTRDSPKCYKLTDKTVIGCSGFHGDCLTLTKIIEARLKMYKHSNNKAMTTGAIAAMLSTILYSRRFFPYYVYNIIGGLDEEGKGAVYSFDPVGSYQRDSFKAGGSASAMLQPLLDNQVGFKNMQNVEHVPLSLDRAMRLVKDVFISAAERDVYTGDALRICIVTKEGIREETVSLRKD
Method in brief: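 Human 20S constitutive proteasome, 0.3 nM, was preincubated 15 min with compound (0.001-50 μM) in pH 8 Tris-HCl 20 mM, 10% glycerol, 0.01% SDS, 2% DMSO. Z-LLE-βNA at 50 μM was added. βNA fluorescence (ex 340/em 404 nm) was monitored 45 min at 37 °C against an untreated control.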

[2] = biological target: T2, Proteasome subunit beta type-9 (Homo sapiens) (UniProt P28065); experiment: Inhibition of human 20S immunoproteasome beta-1 at 50 uM using Ac-PAL-AMC as substrate incubated for 15 mins measured for 45 mins by fluorescence assay relative to control
T2 sequence (whole entry): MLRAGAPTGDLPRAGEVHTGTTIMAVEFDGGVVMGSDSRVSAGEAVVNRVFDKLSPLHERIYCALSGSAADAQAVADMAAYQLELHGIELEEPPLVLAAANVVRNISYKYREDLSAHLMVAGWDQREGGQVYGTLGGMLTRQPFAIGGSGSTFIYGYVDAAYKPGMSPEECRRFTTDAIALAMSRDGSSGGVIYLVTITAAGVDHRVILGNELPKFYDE
Method in brief: (§1)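 Human 20S immunoproteasome (0.3 nM) was given 15 min with compound (0.001-50 μM) in pH 8 buffer of 20 mM Tris-HCl, 10% glycerol, 0.01% SDS, 2% DMSO. Ac-PAL-AMC at 50 μM was the substrate. Fluorescence (ex 360/em 460 nm) was followed 45 min at 37 °C relative to control.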

[3] = biological target: Proteasome Macropain subunit (Homo sapiens) (UniProt P49721); experiment: Inhibition of human 20S constitutive proteasome beta-2 at 50 uM using BocLRR-AMC as substrate incubated for 15 mins measured for 45 mins by fluorescence assay relative to control
Method in brief: (§2)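 Purified human 20S proteasome (cCP or iCP), 0.3 nM, preincubated 15 min with compound (0.001-50 μM) in pH 8 buffer of 20 mM Tris-HCl, 10% glycerol, 0.005% Triton X-100, 2% DMSO. Then Boc-LRR-AMC at 50 μM was added. AMC fluorescence (ex 360/em 460 nm) was followed 45 min at 37 °C. Activity is relative to an untreated control.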

[4] = biological target: T3, Proteasome subunit beta type-10 (Homo sapiens) (UniProt P40306); experiment: Inhibition of human 20S immunoproteasome beta-2 at 50 uM using BocLRR-AMC as substrate incubated for 15 mins measured for 45 mins by fluorescence assay relative to control
T3 sequence (whole entry): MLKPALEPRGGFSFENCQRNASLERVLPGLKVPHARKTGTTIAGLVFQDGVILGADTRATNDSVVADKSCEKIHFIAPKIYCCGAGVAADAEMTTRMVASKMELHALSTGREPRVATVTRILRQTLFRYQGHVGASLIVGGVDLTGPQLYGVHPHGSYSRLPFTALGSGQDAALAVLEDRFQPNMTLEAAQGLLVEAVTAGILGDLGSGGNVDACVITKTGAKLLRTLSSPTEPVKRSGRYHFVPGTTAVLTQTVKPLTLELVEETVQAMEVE

[5] = tested on: 20S immunoproteasome β5i (Homo sapiens); experiment: Inhibition of human 20S immunoproteasome beta-5 at 50 uM
[6] = tested on: 20S proteasome β5 (Homo sapiens); experiment: Inhibition of human 20S constitutive proteasome beta-5 at 50 uM
[7] = biological target: T4, Proteasome Macropain subunit MB1 (Homo sapiens, UniProt P28074); experiment: Inhibition of human 20S constitutive proteasome beta-5 using Suc-LLVY-AMC as substrate incubated for 15 mins measured for 45 mins by fluorescence assay
T4 sequence (P28074 whole entry): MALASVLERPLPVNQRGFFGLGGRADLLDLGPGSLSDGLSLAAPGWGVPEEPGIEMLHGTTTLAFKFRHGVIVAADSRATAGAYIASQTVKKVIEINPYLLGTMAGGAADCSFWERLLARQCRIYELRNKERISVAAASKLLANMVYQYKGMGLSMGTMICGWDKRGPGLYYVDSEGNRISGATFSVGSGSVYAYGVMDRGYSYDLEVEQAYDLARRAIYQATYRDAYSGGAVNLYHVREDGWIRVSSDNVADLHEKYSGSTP
Method in brief: (§3)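 Human 20S cCP or iCP (0.3 nM) was exposed to compound (0.001-50 μM) for 15 min in pH 8 buffer of 20 mM Tris-HCl, 10% glycerol, 0.01% SDS, 2% DMSO. Suc-LLVY-AMC at 20 μM followed. Fluorescence (ex 360/em 460 nm) was read 45 min at 37 °C versus untreated enzyme.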

[8] = biological target: T5, Proteasome subunit beta type-8 (Homo sapiens, UniProt P28062); experiment: Inhibition of human 20S immunoproteasome beta-5 using Suc-LLVY-AMC as substrate incubated for 15 mins measured for 45 mins by fluorescence assay; method in brief: as §3
T5 sequence (P28062 whole entry): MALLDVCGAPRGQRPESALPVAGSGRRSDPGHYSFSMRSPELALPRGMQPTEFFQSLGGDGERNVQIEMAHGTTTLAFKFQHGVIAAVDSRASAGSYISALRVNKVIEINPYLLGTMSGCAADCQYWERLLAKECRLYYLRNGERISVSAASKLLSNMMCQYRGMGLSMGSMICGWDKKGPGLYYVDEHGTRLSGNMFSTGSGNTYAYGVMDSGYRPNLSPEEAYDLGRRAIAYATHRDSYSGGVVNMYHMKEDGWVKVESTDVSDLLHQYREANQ

[9] = biological target: T6, Proteasome Macropain subunit MB1 (Homo sapiens) (UniProt P28074); experiment: Inhibition of human 20S constitutive proteasome beta-5 at 50 uM using Suc-LLVY-AMC as substrate incubated for 15 mins measured for 45 mins by fluorescence assay relative to control; method in brief: as §3
T6 sequence (whole entry): T4 sequence (P28074 whole entry)

[10] = biological target: T7, Proteasome subunit beta type-8 (Homo sapiens) (UniProt P28062); experiment: Inhibition of human 20S immunoproteasome beta-5 at 50 uM using Suc-LLVY-AMC as substrate incubated for 15 mins measured for 45 mins by fluorescence assay relative to control; method in brief: as §3
T7 sequence (whole entry): T5 sequence (P28062 whole entry)

[11] = biological target: T8, Proteasome subunit beta type-9 (Homo sapiens, UniProt P28065); experiment: Inhibition of human 20S immunoproteasome beta-1 using Ac-PAL-AMC as substrate incubated for 15 mins measured for 45 mins by fluorescence assay; method in brief: as §1
T8 sequence (P28065 whole entry): T2 sequence (whole entry)

[12] = biological target: T3, Proteasome subunit beta type-10 (Homo sapiens); experiment: Activation of human 20S immunoproteasome beta-2 at 50 uM using BocLRR-AMC as substrate incubated for 15 mins measured for 45 mins by fluorescence assay relative to control; method in brief: as §2
[13] = biological target: T9, Proteasome subunit beta type-10 (Homo sapiens, UniProt P40306); experiment: Inhibition of human 20S immunoproteasome beta-2 using BocLRR-AMC as substrate incubated for 15 mins measured for 45 mins by fluorescence assay
T9 sequence (P40306 whole entry): T3 sequence (whole entry)

[14] = tested on: 20S immunoproteasome β5i (Homo sapiens); experiment: Inhibition of human 20S immunoproteasome beta-5
[15] = tested on: 20S proteasome β5 (Homo sapiens); experiment: Inhibition of human 20S constitutive proteasome beta-5
Huh-7 = experiment: Cytotoxicity against human HuH7 cells assessed as reduction in cell viability after 48 hrs by Hoechst 33342 staining based HCS assay; assay type: functional; conditions: Homo sapiens, Huh-7, 48 h; read-out: EC50
Method in brief: (§4)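 Cells were grown at 37 °C, 5% CO2 in medium with 10% FBS, 1% penicillin-streptomycin, 2 mM glutamine: DMEM for HuH7, MDA-MB-231 and fibroblasts, EMEM for Caco2, McCoy's for HCT116, RPMI for PC3 and NCI-H727. 4000 cells/well were seeded and dosed 24 h later at 0.1-25 μM final, from DMSO stocks. After 48 h they were fixed in ethanol/acetic acid and Hoechst-stained nuclei were counted by imaging. Survival is relative to DMSO. EC50 came from dose-response curves.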

Caco-2 = experiment: Cytotoxicity against human Caco2 cells assessed as reduction in cell viability after 48 hrs by Hoechst 33342 staining based HCS assay; assay type: functional; conditions: Homo sapiens, Caco-2, 48 h; read-out: EC50; method in brief: as §4
MDA-MB-231 = experiment: Cytotoxicity against human MDA-MB-231 cells assessed as reduction in cell viability after 48 hrs by Hoechst 33342 staining based HCS assay; assay type: functional; conditions: Homo sapiens, MDA-MB-231, 48 h; read-out: EC50; method in brief: as §4
HCT-116 = experiment: Cytotoxicity against human HCT116 cells assessed as reduction in cell viability after 48 hrs by Hoechst 33342 staining based HCS assay; assay type: functional; conditions: Homo sapiens, HCT-116, 48 h; read-out: EC50; method in brief: as §4
PC-3 = experiment: Cytotoxicity against human PC3 cells assessed as reduction in cell viability after 48 hrs by Hoechst 33342 staining based HCS assay; assay type: functional; conditions: Homo sapiens, PC-3, 48 h; read-out: EC50; method in brief: as §4
NCI-H727 = experiment: Cytotoxicity against human NCI-H727 cells assessed as reduction in cell viability after 48 hrs by Hoechst 33342 staining based HCS assay; assay type: functional; conditions: Homo sapiens, NCI-H727, 48 h; read-out: EC50; method in brief: as §4
MCF7 = experiment: Cytotoxicity against human MCF7 cells assessed as reduction in cell viability after 48 hrs by Hoechst 33342 staining based HCS assay; assay type: functional; conditions: Homo sapiens, MCF7, 48 h; read-out: EC50
Fibroblast = experiment: Cytotoxicity against human fibroblasts assessed as reduction in cell viability after 48 hrs by Hoechst 33342 staining based HCS assay; method in brief: as §4

Chain of Proteasome Macropain subunit (Homo sapiens) (P49721 whole entry): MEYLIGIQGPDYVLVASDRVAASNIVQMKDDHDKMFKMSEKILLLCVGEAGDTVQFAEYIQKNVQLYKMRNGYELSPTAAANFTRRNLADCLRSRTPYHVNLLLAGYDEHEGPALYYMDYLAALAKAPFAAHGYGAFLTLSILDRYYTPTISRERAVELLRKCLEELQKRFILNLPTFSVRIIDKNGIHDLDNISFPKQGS

Row | SMILES | inhibition [1] | inhibition [2] | inhibition [3] | inhibition [4] | IC50 [7] | IC50 [8] | inhibition [9] | inhibition [10] | IC50 [11] | fold change (FC) [12] | IC50 [13] | IC50 [14] | IC50 [15] | also measured
1 | CNC(=O)[C@H](C[C@@]1(O)C(=O)Nc2ccccc21)NC(=O)[C@H](C)NC(=O)[C@H](Cc1ccc(OCc2ccccc2)cc1)NC(=O)OC(C)(C)C | inactive | 10% | 13% | 19% |  |  |  |  |  |  |  |  |  | inhibition [5]: 8%; inhibition [6]: inactive
2 | C[C@H](NC(=O)[C@H](Cc1ccc(OCc2ccccc2)cc1)NC(=O)OC(C)(C)C)C(=O)N[C@@H](C[C@]1(O)C(=O)Nc2ccccc21)C(=O)NCc1ccc(-c2ccccc2)cc1 | > 85% | > 85% | inactive |  | 28.7 µM | 19.7 µM | > 85% | > 85% | 13 µM | 1.5 |  |  |  | 
3 | C[C@H](NC(=O)[C@@H](N)Cc1ccc(OCc2ccccc2)cc1)C(=O)N[C@@H](C[C@]1(O)C(=O)Nc2ccccc21)C(=O)NCc1ccccc1 | > 85% | > 85% | > 85% | > 85% |  |  |  |  | 21.5 µM |  | 27.2 µM | 13 µM | 10.7 µM | 
4 | CC(C)(C)OC(=O)NCCCC[C@H](NC(=O)[C@H](Cc1ccc(OCc2ccccc2)cc1)NC(=O)OC(C)(C)C)C(=O)N[C@@H](C[C@]1(O)C(=O)Nc2ccccc21)C(=O)NCc1ccccc1 | 15% | > 85% | inactive |  | 22 µM | 25.1 µM | > 85% | > 85% | 59 µM | 1.3 |  |  |  | 
5 | COc1ccc(C[C@H](NC(=O)[C@H](C)NC(=O)CN2CCOCC2)C(=O)N[C@@H](Cc2ccccc2)C(=O)[C@@]2(C)CO2)cc1 | > 85% | > 85% | > 85% |  |  |  | > 85% | > 85% |  |  |  |  |  | EC50 (Huh-7): 390 nM; EC50 (Caco-2): 1300 nM; EC50 (MDA-MB-231): 270 nM; EC50 (HCT-116): 110 nM; EC50 (PC-3): 330 nM; EC50 (NCI-H727): 300 nM; EC50 (MCF7): 260 nM; EC50 (Fibroblast): 160 nM
6 | C[C@H](NC(=O)[C@H](Cc1ccc(O)cc1)NC(=O)OC(C)(C)C)C(=O)N[C@@H](C[C@]1(O)C(=O)Nc2ccccc21)C(=O)NCc1ccccc1 | inactive | 12% | 19% | 10% |  |  |  |  |  |  |  | 34 µM | 32 µM | 
7 | C[C@H](NC(=O)[C@H](Cc1ccc(OCc2ccccc2)cc1)NC(=O)OC(C)(C)C)C(=O)N[C@@H](C[C@@]1(O)C(=O)Nc2ccccc21)C(=O)NCc1ccccc1 | > 85% | > 85% | inactive | > 85% |  |  |  |  | 10.6 µM |  | 34 µM | 7.3 µM | 7 µM | 
8 | CNC(=O)[C@H](C[C@]1(O)C(=O)Nc2ccccc21)NC(=O)[C@H](C)NC(=O)[C@H](Cc1ccc(OCc2ccccc2)cc1)NC(=O)OC(C)(C)C | 20% | 13% | 36% | > 85% |  |  |  |  |  |  | 79 µM |  |  | inhibition [5]: 24%
9 | CC(C)c1ccc(CNC(=O)[C@H](C[C@]2(O)C(=O)Nc3ccccc32)NC(=O)[C@H](C)NC(=O)[C@H](Cc2ccc(OCc3ccccc3)cc2)NC(=O)OC(C)(C)C)cc1 | 37% | > 85% | inactive |  | 10 µM | 17.1 µM | > 85% | > 85% |  | 1.3 |  |  |  | 
